Experimental findings from ChEMBL document CHEMBL4513216, “Probing the Open Global Health Chemical Diversity Library for Multistage-Active Starting Points for Next-Generation Antimalarials” (ACS Infect Dis, 2020) are described below.

Structures are written as SMILES.

This data set is described as follows: Toxicity liver stage against HepG2, at 10uM. The following applies: human, HepG2-A16-CD81EGFP cells; read-out: INHIBITION
It counts as cell-based. On the set-up: test concentration 10 uM, cell line HepG2-A16-CD81EGFP. A digest of the protocol:
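Uninfected HepG2-A16-CD81EGFP cells, 3 × 10^3 per well, 1536-well, plated on prespotted compound at 10 μM final, parasite-free screening media added to match infected plates; puromycin 10 μM positive, DMSO 0.5% negative; run in parallel with 48 h PbLuc assay at 37 °C, 5% CO2; viability by CellTiter-Glo luminescence, normalized to controls.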
Regarding `Cn1c2ccccc2c2ncn(CCN3CCOCC3)c(=O)c21`, the cytotoxicity at 10 µM worked out at 15.7%. To `CCC1(CC)Cc2ccccc2-c2nc(NCCO)[nH]c(=O)c21` belongs -7.17%. To `Cc1c(CNCc2nn(-c3ccccc3)c3c2CCC3)cc(C#N)n1C` belongs 13.3%; to `CCN1C[C@H]2CCN(C(=O)c3cc[nH]n3)CC[C@H]2S1(=O)=O`, 12.2%. To `CC(=O)Nc1nc(-c2ccc(F)cc2)c[nH]1` belongs 2.41%; to `CN(CC(=O)NCC(F)(F)F)C(=O)c1ccc(C(=O)OC(C)(C)C)cc1`, 0.68%. Consider `CNC(=O)Cc1ccc(NC(=O)NCc2ncc(C)s2)cc1`, for which the cytotoxicity at 10 µM was 7.34%. To `CCCc1ncc(C(=O)N2CCOc3ncccc32)s1` belongs 11.6%; to `CCc1ccc(C2CCCCCN2C(=O)CNC(=O)C2CC2)o1` (centres undefined), -7.25%; to `COc1ccc(CCN(C)CCS(=O)(=O)c2ccc(Cl)cc2)cc1OC`, 35.4%. For `O=C(COc1cccc2c1CCC2=O)NCCc1cccs1`, the cytotoxicity at 10 µM is 0.79%. To `Cc1ccsc1CNC(=O)Nc1ccn(CCN2CCOCC2)n1` belongs 8.28%; to `CCC1CN(C)c2ccccc2CN1C(=O)Nc1ccccc1OC` (centres undefined), -1.87%; to `O=C(CCc1ccco1)NS(=O)(=O)Cc1ccon1`, 9.99%.

For the compound `Cc1cc(Br)cnc1NCCN1CCC(N(C)C)CC1`, the cytotoxicity at 10 µM is -10.6%. Consider `O=C(Nc1ccc(N2CCCC2)nc1)N1CCc2ccccc2C1`, for which the cytotoxicity at 10 µM is -10.2%. To `CCOCC(=O)N1C[C@@H]2COC[C@]2(c2nc(C)no2)C1` belongs -90.9%.

For the compound `CNC(=O)N1CC[C@@H]2CN(Cc3cccc(OC)c3)S(=O)(=O)[C@@H]2CC1`, the cytotoxicity at 10 µM is -108%. Regarding `c1cc(CN2CCOCC3(CCNCC3)C2)ccn1`, the cytotoxicity at 10 µM is -71%.

As for `COc1cc(C(=O)NCc2cc(N3CCOCC3)ncn2)ccn1`, the cytotoxicity at 10 µM was -10.8%. To `Cn1ncc(N2CCC(CNC3CC(c4ccccc4)C3)CC2)cc1=O` (centres undefined) belongs -2.15%; to `Cc1cc(CC(C)Nc2ncc(C)c(N(C)C)n2)[nH]n1` (centres undefined), -7.85%. To `O=C(c1cc(=O)n(-c2ccccc2)[nH]1)N1CCOC(C(F)(F)F)C1` (centres undefined) belongs 3.32%; to `COc1cccc(CC(=O)N2CCc3ncnc(NCCO)c3CC2)c1`, -4.12%; to `COc1coc(CN2CCCC(CCc3ccc(F)c(F)c3)C2)cc1=O` (centres undefined), 1.95%. To `CNC(=O)C(C)(C)NC(=O)c1cc(COc2ccccc2OC)[nH]n1` belongs 1.6%; to `CN(Cc1ccccc1Cl)C(C(=O)O)c1ccc(F)c(CO)c1` (centres undefined), -46.4%. Turning to `CCSC(C)C(=O)N1CCC(c2nn(C)c(=O)n2-c2ccccc2)CC1` (centres undefined), the cytotoxicity at 10 µM stood at 0.299%. To `COc1ncc(CN(CCN(C)C)Cc2ccc(C)s2)cn1` belongs -50.3%; to `Cc1noc(C)c1C(=O)NCc1ccnc(OCC(F)(F)F)c1`, -0.421%; to `Cn1nc(COc2cncnc2)c2c1CCN(Cc1ccco1)C2`, 9.64%. To `CC(C)C(=O)N1CCC2(CC1)COCCN2Cc1ccc(F)cc1` belongs -60.9%. To `O=C(NCc1cnc2n1CCN(Cc1ccoc1)C2)c1ccno1` belongs -93%; to `CCn1cc2c(n1)CN(Cc1cnn(C)c1)CC2COCC1CC1` (centres undefined), -80.4%. Regarding `Cc1cccc(CO[C@@H]2CO[C@@]3(CCN(S(=O)(=O)N(C)C)C3)C2)n1`, the cytotoxicity at 10 µM turned out to be 4.14%. To `CN(C)CCNC(=O)c1cc(-c2cnc(N3CCCC3)nc2)cn1C` belongs 15.7%; to `c1cncc(N2CCCC3(CN(Cc4cccs4)CCO3)C2)c1` (centres undefined), 11.5%; to `O=C(Nc1cccnc1)[C@H]1C[C@H]2CN(Cc3ccc(F)cc3)C[C@@H]1O2`, -82.9%.

On to `O=S(=O)(c1cccc(F)c1)N1C[C@H]2CC[C@@H](C1)N(Cc1ccccc1)C2`, for which the cytotoxicity at 10 µM is -3.03%.
